Our source for the inhibition and Activity values is ChEMBL document CHEMBL4145607, “Tamarixetin Exhibits Anti-inflammatory Activity and Prevents Bacterial Sepsis by Increasing IL-10 Production” (J Nat Prod, 2018).

The source made the active and inactive calls. The rule behind the calls is not given here.

Experiment [1] addresses T1, Toll-like receptor 4 (Mus musculus) (UniProt Q9QUK6).
T1 sequence (whole entry): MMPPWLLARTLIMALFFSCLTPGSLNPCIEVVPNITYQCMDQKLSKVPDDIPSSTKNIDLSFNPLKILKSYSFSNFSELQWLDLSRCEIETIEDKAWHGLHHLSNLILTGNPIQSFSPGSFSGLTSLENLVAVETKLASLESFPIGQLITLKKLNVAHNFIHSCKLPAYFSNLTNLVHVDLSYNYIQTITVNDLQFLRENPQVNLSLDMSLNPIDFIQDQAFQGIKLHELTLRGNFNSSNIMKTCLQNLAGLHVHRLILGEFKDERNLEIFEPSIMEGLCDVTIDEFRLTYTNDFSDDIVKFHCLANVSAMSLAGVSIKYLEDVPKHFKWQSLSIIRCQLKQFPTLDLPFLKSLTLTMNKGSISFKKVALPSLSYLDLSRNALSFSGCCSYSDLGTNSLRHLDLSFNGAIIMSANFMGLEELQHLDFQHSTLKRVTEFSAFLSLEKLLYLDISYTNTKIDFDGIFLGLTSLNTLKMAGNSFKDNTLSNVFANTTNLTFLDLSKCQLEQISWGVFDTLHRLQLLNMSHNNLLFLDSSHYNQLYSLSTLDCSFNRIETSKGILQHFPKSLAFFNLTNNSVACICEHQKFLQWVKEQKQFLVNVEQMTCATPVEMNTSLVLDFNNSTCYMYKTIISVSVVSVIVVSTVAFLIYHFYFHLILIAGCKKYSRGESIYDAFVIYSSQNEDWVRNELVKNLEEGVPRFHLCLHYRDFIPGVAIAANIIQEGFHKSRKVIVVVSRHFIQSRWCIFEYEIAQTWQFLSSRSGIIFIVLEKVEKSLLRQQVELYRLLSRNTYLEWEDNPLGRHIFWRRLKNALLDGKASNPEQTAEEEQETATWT
Description: Inhibition of LPS-induced TLR4 activation in C57BL/6 mouse BMDC assessed as reduction in COX2 expression at 25 uM pretreated for 30 mins followed by LPS-challenge measured after 15 to 90 mins by Western blot analysis. The class given is cell-based. In outline:
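BMDCs were pretreated 30 min with 25 μM compound, then stimulated with LPS 50 ng·mL−1 for the indicated times. Lysates (25 μg protein) were run on 10% SDS-PAGE and immunoblotted for phospho/total ERK, JNK, p38 and Akt, plus COX-2, IκBα and α-tubulin, with ECL detection. Representative of three experiments.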
For orientation: A western blot detects proteins with antibodies after separation by electrophoresis.

The subject of another experiment is Mus musculus. Description: Antiseptic activity in Balb/c mouse model of Escherichia coli K1 infection-induced sepsis assessed as reduction in infiltration of immune cells in lungs at 1 mg/kg, ip pretreated for 1 hr followed by Escherichia coli K1 infection measured after 12 hrs by hematoxylin and eosin staining based microscopic analysis. The class given is functional, organism-based. In outline: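 BALB/c mice were given 1 mg·kg−1 i.p. 1 h before i.p. E. coli K1 (1 × 10^6 CFU per mouse). At 12 h, lungs were perfused and formalin-fixed. Sections were H&E-stained and examined by microscope. Representative of three independent experiments.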

For experiment [2], the system named is BMDC. Description: Inhibition of Escherichia coli K1 infection-induced immune response in C57BL/6 mouse BMDC assessed as reduction in IL-12p70 secretion at 25 uM pretreated for 60 to 120 mins followed by Escherichia coli K1 infection for 6 hrs by ELISA. The class given is functional, cell-based. In outline:
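BMDCs from C57BL/6 mice were given 25 μM compound and E. coli K1, […]. Timing was: compound 30 min before a 6 h infection; cotreatment for 6 h; or compound for 30–120 min with 6 h infection. Supernatant cytokines (TNF-α, IL-6, IL-10, IL-12p70) were measured by ELISA. At least three experiments in triplicate.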

The test system of experiment [3] is BMDC. Description: Inhibition of Escherichia coli DH5alpha infection-induced immune response in C57BL/6 mouse BMDC assessed as reduction in IL-12p70 secretion at 25 uM pretreated for 60 to 120 mins followed by Escherichia coli DH5alpha infection for 6 hrs by ELISA. The class given is functional, cell-based. In outline:
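C57BL/6 BMDCs received 25 μM compound and E. coli DH5α, 3 × 10^6 CFU·mL−1. Schedules were: compound 30 min before a 6 h infection; co-addition for 6 h; or compound for 30, 60, 90 or 120 min plus 6 h infection. Supernatant TNF-α, IL-6, IL-10 and IL-12p70 were measured by ELISA. At least three experiments in triplicate.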
On the technique in general: ELISA stands for enzyme-linked immunosorbent assay.

For `COc1ccc(-c2oc3cc(O)cc(O)c3c(=O)c2O)cc1O` [TAMARIXETIN], in experiment [1], the inhibition result is “Active”. Also, the result in the experiment with Mus musculus was Active. Moreover, the inhibition result with BMDC [2] and in the experiment with BMDC [3] was “inactive” in each case.
